An excerpt weighted towards active compounds, which were near 2% of everything screened.
LEDGF integ inh – blocks HIV-1 LEDGF/p75-dependent DNA integration; AID 743269; 370,000 tested, 0.64% active; inhibition, % at 3.7 µM; TR-FRET IN-LEDGF/p75 DNA integration, Eu/Cy5;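 active = inhibition above the screen-wide mean plus 3 SD, cut at about 13% in these data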;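 also: signal is the Cy5 over europium emission ratio at 671 and 618 nm; 0% = plate median of compound wells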
MBD2 DNA inh – inhibitors of human MBD2 binding to methylated oligonucleotide; 370,000 tested, 0.31% active; TR-FRET; AID 686964; Q9UBB5; inhibition, % at 4.4 µM; in the data active = inhibition above about 13%
ARFGAP1 inhibitor – inhibitors of rat ARFGAP1 | 360,000 tested, 0.26% active | Arfgap1-stimulated ARF1 GTP hydrolysis, GDP FP detection | inhibition, % at 16.5 µM | AID 651572;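 active = inhibition above a per-plate limit, mean inhibition of low control wells plus 3 SD, cut at about 25% in these data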;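 also: 0% = DMSO wells with enzyme and 100% = wells lacking Arfgap1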
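Material: truncated rat Arfgap1 GAP domain; Incubation: compound-enzyme preincubation 20 min, reaction 120 min, detection 60 min, 25 °C; Read-out: percent inhibition of Arfgap1-stimulated GTP hydrolysis; Technique: FP, GDP Alexa 633 tracer displaced from anti-GDP antibody, 620/688 nm; Controls: No-Arfgap1 wells (100%) versus DMSO full-reaction wells (0%); Replication: single well per compound.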
ASAP1 GAP inh – inhibitors of human ASAP1 ArfGAP activity; Q9ULH1; inhibition, % at 16.5 µM; ASAP1-stimulated ARF1 GTP hydrolysis, GDP FP detection; 360,000 tested, 0.19% active; AID 624377; in the data active = inhibition above about 25%;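 also: 0% = vehicle with enzyme and substrate and 100% = no enzyme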
Target sequence (Q9ULH1 325-724 limits assumed): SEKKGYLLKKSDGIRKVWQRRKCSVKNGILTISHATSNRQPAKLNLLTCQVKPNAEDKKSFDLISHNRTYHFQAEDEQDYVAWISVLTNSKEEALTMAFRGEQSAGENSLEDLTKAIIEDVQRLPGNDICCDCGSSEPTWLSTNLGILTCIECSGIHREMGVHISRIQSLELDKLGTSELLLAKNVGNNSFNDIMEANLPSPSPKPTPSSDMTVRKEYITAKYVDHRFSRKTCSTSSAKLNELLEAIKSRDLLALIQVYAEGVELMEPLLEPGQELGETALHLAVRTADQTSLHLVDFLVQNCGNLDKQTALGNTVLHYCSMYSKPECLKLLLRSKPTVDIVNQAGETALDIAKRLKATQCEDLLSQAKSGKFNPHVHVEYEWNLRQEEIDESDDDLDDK
TDP2 absorb – TDP2 (human) inhibition, absorbance primary screen. AID 720702. inhibition, % at 12.8 µM. 370,000 tested, 0.34% active. O95551. recombinant TDP2, T5PNP hydrolysis, p-nitrophenol absorbance 415 nm;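 active = inhibition above the mean of all tested compounds plus 3 SD, set per campaign, cut at about 25% in these data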;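 also: 0% = DMSO with enzyme and 100% = buffer with substrate but no TDP2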
Target sequence (O95551 whole entry, looked up): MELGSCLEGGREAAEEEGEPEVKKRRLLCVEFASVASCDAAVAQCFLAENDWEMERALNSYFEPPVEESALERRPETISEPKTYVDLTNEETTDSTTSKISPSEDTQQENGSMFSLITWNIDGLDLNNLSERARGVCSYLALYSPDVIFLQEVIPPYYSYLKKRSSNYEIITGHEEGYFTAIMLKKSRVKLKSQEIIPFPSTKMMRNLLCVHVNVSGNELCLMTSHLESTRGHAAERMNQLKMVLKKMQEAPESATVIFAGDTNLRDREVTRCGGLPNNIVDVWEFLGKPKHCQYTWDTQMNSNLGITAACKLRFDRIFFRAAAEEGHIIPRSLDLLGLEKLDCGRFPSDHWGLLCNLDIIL
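test system = human TDP2 enzyme | input = TDP2 enzyme at 120 nM final | medium = 50 mM Tris-HCl pH 7.5 with Mg2+, KCl, DTT, BSA | also added = T5PNP substrate, 5 mM | times = 2 h at 37 °C | technique = epi absorbance | benchmarks = high control without enzyme, low control DMSO plus TDP2 | replication = each compound tested once, singlicate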
UHRF1 binding – human UHRF1 methylated DNA binding inhibitors | Q96T88 | UHRF1 binding to methylated oligo, TR-FRET | inhibition, % at 4.4 µM | 370,000 tested, 0.75% active | AID 687016;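 also: UHRF1 SRA domain binding a hemimethylated CpG hairpin DNA probe; 0% = median of test compound wells and 100% = reference inhibitor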
UHRF1 DNA bind – inhibits human UHRF1 binding to methylated oligonucleotide, MBD2 counter-screen; AID 720530; inhibition, % at 4.4 µM; TR-FRET; 1,000 tested, 25% active; shares compounds with MBD2 DNA inh;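 also: UHRF1 SRA domain binding a labeled hemimethylated CpG hairpin DNA; 0% = vehicle only and 100% = reference inhibitor with vehicle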
MBD2 confirm – confirmation of human MBD2-DBD methylated oligonucleotide binding inhibitors; 1,000 tested, 26% active; AID 720531; inhibition, % at 4.4 µM; shares compounds with MBD2 DNA inh; TR-FRET MBD2-DBD binding to methylated oligonucleotide; in the data active = inhibition above about 14%
* marks the source's active call; other numbers are inactive results; . = no result shown. Rule as the data show it, unless noted: active = inhibition above about 21%; inactive = the rest.

SMILES | LEDGF integ inh | MBD2 DNA inh | ARFGAP1 inhibitor | ASAP1 GAP inh | TDP2 absorb | UHRF1 binding | UHRF1 DNA bind | MBD2 confirm
Cc1nnc(SCC(=O)Nc2ccc(N(C)C)cc2)n(N)c1=O | -5.8 | 13.1* | -6.1 | -5.9 | -11.1 | -2.7 | 2.1 | 2.6
Cc1ccc(CNc2ccc(N3CCOCC3)cc2)cc1 | 7.2 | -6.3 | -12.8 | 1.1 | 22.8 | -0.4 | . | .
Nc1ncc(C(=O)O)c(-c2ccccc2)n1 | -1.5 | 37.3* | 6.2 | 1.5 | -2.0 | 2.1 | 6.4 | 1.5
COC(=O)[C@H](CC(C)C)N(Cc1cn(CC2CCCCC2)nn1)S(=O)(=O)c1ccc(F)cc1Br | 3.1 | 18.8* | . | . | -1.2 | 20.9* | 6.8 | 12.2
CC(CCc1ccccc1)NC(=O)CN1CCN(Cc2ccc(Cl)cc2)C1=O (centres undefined) | -1.6 | 17.0* | 12.7 | -2.9 | -5.7 | 1.4 | 4.5 | 4.4
CCCC(=O)OC12CCCN(C1)/C(=C/c1ccc(OC)cc1)C2 (centres undefined) | 0.2 | -0.2 | . | . | 3.5 | -1.6 | . | .
Cc1ccc(C(=O)C2CCN(CC(=O)N3CCOCC3)CC2)cc1 | 0.0 | -4.4 | . | . | 6.8 | 3.1 | . | .
CCn1c(=O)n(CC(=O)N2CCCN(Cc3ccccc3)CC2)c(=O)c2ccccc21 | 2.0 | -7.7 | . | . | 8.6 | 0.6 | . | .
O=C(CSc1ncnc2scc(-c3ccc(Cl)cc3)c12)Nc1ccccc1-c1ccccc1 | -0.3 | -6.9 | . | . | 4.0 | 0.2 | . | .
Cc1ccc(S(=O)(=O)N(C)C[C@@H]2Oc3ncc(Br)cc3C(=O)N([C@H](C)CO)C[C@H]2C)cc1 | 0.8 | 0.6 | 4.2 | 0.8 | -8.7 | 3.6 | . | .
CC(=O)N(/N=C1\Sc2ccccc2C1=O)c1ccc(C)cc1C | 2.3 | -2.8 | -2.3 | 1.4 | 7.6 | -6.6 | . | .
O=C1C2C3C=CC(C2C(=O)N1c1nccs1)C1C(=O)N(c2nccs2)C(=O)C31 (centres undefined) | -7.0 | 1.8 | -10.0 | -2.5 | -7.2 | -2.4 | . | .
CCN(CC)CCC(=O)Nc1cccc2c1C(=O)c1ccccc1C2=O | 4.1 | 27.3* | 10.8 | -5.6 | -4.2 | -29.4 | 4.4 | 37.5*
O=S(=O)(NCC1CCCO1)c1ccc2oc3ccc(S(=O)(=O)NCC4CCCO4)cc3c2c1 (centres undefined) | 2.4 | 18.5* | 8.3 | 8.8 | 6.0 | -1.8 | 11.6 | 3.1
Fc1ccc(COc2cccc(CNCc3ccncc3)c2)cc1 | -7.0 | 37.7* | -2.1 | 0.1 | -3.4 | -0.4 | -0.4 | 1.4
Cc1ccc(NC2=C([N+](=O)[O-])CS(=O)(=O)C2)cc1 | 0.9 | -0.9 | 1.0 | 1.4 | 0.1 | -1.4 | . | .
CO[C@H]([C@H](C)/C=C/N(C)C=O)[C@@H](C)C(=O)CC[C@H](C)[C@H](O)[C@H](C)[C@H]1OC(=O)/C=C/C(C)=C/C[C@H](O)C[C@@H]2C=CC[C@@H](C[C@H](OC)C(C)(O)[C@@H](OC)C[C@@H](OC)[C@@H]1C)O2 (some centres undefined) | 3.8 | 1.3 | . | . | -13.3 | -1.1 | . | .
COc1cc(OC)nc(Oc2ccccc2/C=N/O)n1 | 2.5 | 14.9* | 8.9 | 11.9 | -4.3 | 0.3 | 0.3 | 4.1
O=C(Nc1ccc(F)c(Cl)c1)Nc1csc2ccccc12 | -2.0 | 3.5 | 20.0 | 15.6 | -5.8 | 4.7 | . | .
CN(C)CCNC(=O)c1cccc2[nH]c(-c3ccncc3)nc12 | -1.0 | 13.2* | -0.7 | 2.2 | 12.7 | 11.1 | 15.6 | 19.8*
COc1ccc(C(=O)OCCCN(C)C2CN(Cc3cn(Cc4cccc(F)c4)nn3)S(=O)(=O)C2)cc1OC (centres undefined) | -1.2 | 4.6 | . | . | 3.2 | 4.2 | . | .
CCn1nc(C(=O)Nc2nc(-c3ccccn3)cs2)c2ccccc2c1=O | -5.4 | 27.0* | -27.7 | 5.2 | 3.3 | -2.5 | -2.9 | 4.4
C[C@@H]1CCC2[C@](C)(CO)[C@@H](O)CC[C@]2(C)[C@@]12CCC(CO)(CCO)O2 (some centres undefined) | 2.0 | 24.6* | 7.9 | -12.0 | -2.0 | 2.3 | 8.6 | 1.6
CCCCn1c(SCC(=O)Nc2sc3c(c2C(N)=O)CCC3)nnc1-c1ccccc1 | -0.6 | 13.2* | 2.3 | -15.0 | 2.9 | 19.8 | 5.7 | 2.5
O=C(OCc1cc(=O)n2c(n1)sc1ccccc12)c1ccc2c(=O)n3c(nc2c1)CCC3 | 7.2 | 22.0* | 2.1 | 12.6 | -0.3 | 39.4* | 26.6* | 22.3*
SMILES | LEDGF integ inh | MBD2 DNA inh | ARFGAP1 inhibitor | ASAP1 GAP inh | TDP2 absorb | UHRF1 binding | UHRF1 DNA bind | MBD2 confirm
COC(=O)C1CN(Cc2ccc(Cl)cc2)CCS(=O)(=O)N1Cc1cn(Cc2ccc(OC)cc2)nn1 (centres undefined) | 3.5 | 6.8 | . | . | -13.8 | 12.2 | . | .
COc1ccccc1C(=O)NC(CCSC)C(=O)NCC(c1cccs1)N(C)C (centres undefined) | 0.4 | 14.2* | 7.0 | 6.7 | 0.3 | 2.8 | 11.4 | 2.2
O=C(/C=C/c1cccs1)Nc1nc(-c2ccccc2)cs1 | -0.8 | -1.2 | -11.8 | -2.7 | 6.3 | -1.0 | . | .
Cc1ccc(NCCN(C)C)c2c(=O)c3cc(O)ccc3sc12 | 1.0 | 13.1* | -9.8 | 10.5 | 2.1 | -4.8 | 10.0 | 27.1*
CC12CCC(C/C1=N\N=C1\NC(=O)/C(=C\c3ccc(Cl)cc3)S1)C2(C)C (centres undefined) | -8.0 | 13.2* | 1.7 | 10.1 | 3.2 | 17.4 | 3.3 | 0.7
O=C(CSc1nc2ccsc2c(=O)n1CC1CCC(C(=O)O)CC1)c1ccc(Cl)cc1 (centres undefined) | -0.8 | 18.8* | -6.0 | -8.4 | -6.6 | 14.0 | 16.4 | 9.8
COCCCN1C(=O)[C@H](CC(=O)N2CCN(C(=O)c3ccco3)CC2)[C@]2(C(=O)OC)CCCCC=C12 | 0.4 | -1.3 | . | . | -5.7 | 4.7 | . | .
Cc1cnc(CNC(=O)CC2C(=O)NCCN2Cc2ccccc2F)cn1 (centres undefined) | 2.5 | 2.0 | 5.1 | 1.0 | 1.2 | 0.2 | . | .
COc1ccc(NC(=O)c2cccs2)cc1C(=O)N1CCN(c2ccccc2)CC1 | -1.7 | 24.1* | 0.4 | 5.3 | 3.5 | 0.8 | 9.5 | 2.3
O=S1(=O)CCOCCCN1Cc1cccc(C(F)(F)F)c1 | 0.8 | -3.0 | 4.4 | -0.9 | -2.3 | -2.0 | . | .
N#CCC[C@H]1CC[C@]2(CCCN(Cc3ccccc3)C2)O1 | -3.0 | 1.7 | . | . | -0.1 | 0.8 | . | .
COC(=O)[C@]12C[C@H](CC(=O)NCc3ccc(OC)c(OC)c3)C(=O)N(Cc3ccco3)C1=C[C@H](COCc1ccccc1)O[C@@H]2C | -2.9 | -4.5 | . | . | 1.7 | -3.4 | . | .
Cc1cc(C)c(C#N)c(SCC(=O)Nc2ccc(S(=O)(=O)Nc3ncccn3)cc2)n1 | 0.4 | 18.0* | 6.1 | 4.8 | -9.8 | 0.6 | 11.8 | 3.1
O=S(=O)(c1cccs1)N1CCC(c2cn3ccccc3n2)CC1 | -1.6 | 3.2 | . | . | 2.6 | -0.6 | . | .
CC[C@H](CCCc1ccc(F)cc1)CN(Cc1ccc(OC)cc1)S(=O)(=O)c1ccc(C)cc1 | -1.5 | 3.6 | . | . | -0.1 | -1.4 | . | .
